Laboratory results from ChEMBL document CHEMBL4359913, “Identification and characterization of benzo[d]oxazol-2(3H)-one derivatives as the first potent and selective small-molecule inhibitors of chromodomain protein CDYL” (Eur J Med Chem, 2019).
Activity calls are given as the source filed them. The calls are words filed in the database; no cut-off is given here. Where a SMILES comes first, the peptide text is derived from it. [ ]: non-standard residue; d: D form. The star is where a group is joined. Benzoyl(4-tBu) = CC(C)(C)c1ccc(C(=O)*)cc1; Lys(Et2) = CCN(CC)CCCC[C@H](N)C(=O)O

Columns and labels:
[1] = target: T1, Chromodomain Y-like protein (Homo sapiens, UniProt Q9Y232); experiment: Binding affinity to recombinant human N-terminal GST-tagged CDYL (1 to 60 residues) expressed in Escherichia coli […] by SPR analysis
T1 sequence (Q9Y232 whole entry): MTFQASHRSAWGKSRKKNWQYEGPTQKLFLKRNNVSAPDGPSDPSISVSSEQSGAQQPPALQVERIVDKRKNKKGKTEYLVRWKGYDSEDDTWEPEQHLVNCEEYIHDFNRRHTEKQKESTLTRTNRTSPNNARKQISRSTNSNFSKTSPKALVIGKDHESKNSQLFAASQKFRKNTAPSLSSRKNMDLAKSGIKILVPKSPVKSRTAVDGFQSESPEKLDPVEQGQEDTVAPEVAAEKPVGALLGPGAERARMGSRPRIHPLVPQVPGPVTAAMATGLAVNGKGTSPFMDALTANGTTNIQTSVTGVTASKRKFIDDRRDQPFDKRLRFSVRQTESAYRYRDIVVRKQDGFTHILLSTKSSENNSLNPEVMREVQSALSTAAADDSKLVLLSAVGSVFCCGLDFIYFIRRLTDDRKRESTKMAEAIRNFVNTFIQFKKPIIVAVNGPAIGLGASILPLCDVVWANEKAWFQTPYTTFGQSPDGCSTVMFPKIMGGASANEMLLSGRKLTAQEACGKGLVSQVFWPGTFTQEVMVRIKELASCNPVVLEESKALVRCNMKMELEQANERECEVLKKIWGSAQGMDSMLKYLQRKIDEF
Outline: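 GST-tagged chromodomain expressed in E. coli BL21 with 0.2 mM IPTG at 28 °C for 6 h. Purified on GSTrap, tag removed with PreScission protease. Amine-coupled to CM5 chip at pH 4.0–4.5 (5000–10000 RU). Compound run as a 1.5- or 2-fold series from 100 µM in PBSP with 5% DMSO, 25 °C, 30 µL/min, 60 s association and 60 s dissociation.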

[2] = target: T2, Chromodomain Y-like protein (Homo sapiens) (UniProt Q9Y232); experiment: Inhibition of CDYL in human SH-SY5Y cells assessed as increase in MYT1 mRNA expression incubated for 24 hrs by RT-qPCR analysis; type: cell-based
T2 sequence (whole entry): T1 sequence (Q9Y232 whole entry)
Outline: (§1)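 SH-SY5Y or HEK-293T cells grown in DMEM with 10% FBS and treated with compound for 24 h. mRNA quantified by SYBR green RT-qPCR after DNase treatment, 2^-ΔΔCt method with GAPDH as reference, relative to DMSO. Mean ± S.E.M. of triplicate experiments, Student's t-test.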

[3] = target: T3, Chromobox protein homolog 7 (Homo sapiens, UniProt O95931); experiment: Binding affinity to recombinant human N-terminal GST-tagged CBX7 (1 to 62 residues) expressed in Escherichia coli […] by SPR analysis
T3 sequence (O95931 whole entry): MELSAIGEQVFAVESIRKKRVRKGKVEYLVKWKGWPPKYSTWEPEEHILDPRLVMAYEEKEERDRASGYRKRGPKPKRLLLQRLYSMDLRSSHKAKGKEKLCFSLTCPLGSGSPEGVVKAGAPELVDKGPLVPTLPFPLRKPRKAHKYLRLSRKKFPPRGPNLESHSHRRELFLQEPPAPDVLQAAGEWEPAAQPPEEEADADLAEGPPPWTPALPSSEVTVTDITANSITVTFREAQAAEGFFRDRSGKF
Outline: (§2)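 Chromodomain expressed with N-terminal GST tag in E. coli BL21 (IPTG 0.2 mM at OD600 0.6–0.8, 28 C for 6 h), GSTrap purified, tag cleaved by PreScission protease, amine-coupled to CM5 chip at pH 4.0–4.5 (5000–10000 RU). […] Mean ± SD of at least two replicates, each in duplicate.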

[4] = system: SH-SY5Y; experiment: Cytotoxicity against human SH-SY5Y cells assessed as reduction in cell viability incubated for 24 hrs by CCK8 assay
[5] = system: HEK-293T; experiment: Cytotoxicity against human HEK293T cells assessed as reduction in cell viability incubated for 24 hrs by CCK8 assay
[6] = target: T4, Testis-specific chromodomain protein Y 1 (Homo sapiens, UniProt Q9Y6F8); experiment: Binding affinity to recombinant human N-terminal GST-tagged CDY1 (1 to 65 residues) expressed in Escherichia coli […] by SPR analysis; outline: as §2
T4 sequence (Q9Y6F8 whole entry): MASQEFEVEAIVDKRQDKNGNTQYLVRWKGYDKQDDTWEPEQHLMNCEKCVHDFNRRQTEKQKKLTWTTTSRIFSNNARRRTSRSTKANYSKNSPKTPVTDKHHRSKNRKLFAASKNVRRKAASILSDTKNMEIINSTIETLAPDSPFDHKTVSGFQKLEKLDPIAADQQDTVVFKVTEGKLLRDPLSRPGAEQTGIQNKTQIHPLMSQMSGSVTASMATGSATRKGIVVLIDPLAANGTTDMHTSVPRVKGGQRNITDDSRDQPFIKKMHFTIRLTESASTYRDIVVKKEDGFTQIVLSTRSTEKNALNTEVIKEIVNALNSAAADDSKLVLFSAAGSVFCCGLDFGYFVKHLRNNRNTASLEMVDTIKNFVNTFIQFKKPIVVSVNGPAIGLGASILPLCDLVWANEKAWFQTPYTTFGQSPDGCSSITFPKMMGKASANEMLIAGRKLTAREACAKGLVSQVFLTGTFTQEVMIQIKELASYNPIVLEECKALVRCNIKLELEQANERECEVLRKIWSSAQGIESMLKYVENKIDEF

[7] = target: T2, Chromodomain Y-like protein (Homo sapiens); experiment: Inhibition of CDYL in human SH-SY5Y cells assessed as increase in BDNF mRNA expression incubated for 24 hrs by RT-qPCR analysis; type: cell-based; outline: as §1
[8] = target: T2, Chromodomain Y-like protein (Homo sapiens); experiment: Inhibition of CDYL in human SH-SY5Y cells assessed as increase in VGF mRNA expression incubated for 24 hrs by RT-qPCR analysis; type: cell-based; outline: as §1
[9] = target: T2, Chromodomain Y-like protein (Homo sapiens); experiment: Inhibition of CDYL in human HEK293T cells assessed as increase in MYT1 mRNA expression at 50 to 200 uM incubated for 24 hrs by RT-qPCR analysis; type: cell-based; outline: as §1
[10] = target: T2, Chromodomain Y-like protein (Homo sapiens); experiment: Inhibition of CDYL in human HEK293T cells assessed as increase in BDNF mRNA expression at 50 to 200 uM incubated for 24 hrs by RT-qPCR analysis; type: cell-based; outline: as §1
[11] = target: T2, Chromodomain Y-like protein (Homo sapiens); experiment: Inhibition of CDYL in human HEK293T cells assessed as increase in VGF mRNA expression at 50 to 200 uM incubated for 24 hrs by RT-qPCR analysis; type: cell-based; outline: as §1
[12] = target: T2, Chromodomain Y-like protein (Homo sapiens); experiment: Inhibition of CDYL in human SH-SY5Y cells assessed as BDNF mRNA expression at 50 to 200 uM incubated for 24 hrs by RT-qPCR analysis; type: cell-based; outline: as §1
[13] = target: T2, Chromodomain Y-like protein (Homo sapiens); experiment: Inhibition of CDYL in human SH-SY5Y cells assessed as VGF mRNA expression at 50 to 200 uM incubated for 24 hrs by RT-qPCR analysis; type: cell-based; outline: as §1
[14] = target: T2, Chromodomain Y-like protein (Homo sapiens); experiment: Inhibition of CDYL in human SH-SY5Y cells assessed as MYT1 mRNA expression at 50 to 200 uM incubated for 24 hrs by RT-qPCR analysis; type: cell-based; outline: as §1
[15] = target: T2, Chromodomain Y-like protein (Homo sapiens); experiment: Effect on CDYL-mediated MYT1 mRNA expression in human SH-SY5Y cells up to 200 uM incubated for 24 hrs by RT-qPCR analysis; type: cell-based
[16] = target: T2, Chromodomain Y-like protein (Homo sapiens); experiment: Effect on CDYL-mediated MYT1 mRNA expression in human HEK293T cells up to 200 uM incubated for 24 hrs by RT-qPCR analysis; type: cell-based
[17] = target: T2, Chromodomain Y-like protein (Homo sapiens); experiment: Inhibition of CDYL in human SH-SY5Y cells assessed as increase in MYT1 mRNA expression at 100 uM incubated for 24 hrs by RT-qPCR analysis; type: cell-based
Outline: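 SH-SY5Y cells exposed to 100 µM compound for 24 h. MYT1 mRNA measured by RT-qPCR: DNase treatment, SYBR green, 2^-ΔΔCt with GAPDH as internal control. Mean ± S.E.M. of triplicate experiments.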

SMILES | Kd [1] [µM] | Activity [2] | Kd [3] [µM] | Kd [6] [µM] | Activity [9] | Activity [10] | Activity [11] | also measured
COc1cccc(C(=O)CC2(O)C(=O)Nc3ccc(Cl)cc32)c1 (racemic) | 4.9 | Dose-dependent effect | 84.4 | – | – | – | – | IC50 [4]: 68.1 µM; IC50 [5]: 56.1 µM
O=C(Cn1c(=O)oc2ccccc21)c1ccc2ccccc2c1 | 2.6 | Dose-dependent effect | 14.2 | 41.7 | Active | Active | Active | Activity [7]: Dose-dependent effect; Activity [8]: Dose-dependent effect
COc1ccc2oc(=O)n(CC(=O)N3CCC(N4CCCC4)CC3)c2c1 | 12.5 | – | 8.2 | – | inactive | inactive | inactive | Activity [12]: inactive; Activity [13]: inactive; Activity [14]: inactive
CCN(CC)CCCC[C@H](NC(=O)[C@H](CC(C)C)NC(=O)[C@H](C)NC(=O)[C@H](Cc1ccccc1)NC(=O)c1ccc(C(C)(C)C)cc1)C(=O)N[C@@H](CO)C(=O)OC ({Benzoyl(4-tBu)}-FAL[Lys(Et2)]S-OMe) | 5.6 | – | – | – | – | – | – | Activity [15]: inactive; Activity [16]: inactive
CCc1ccc(C(=O)CC2(O)C(=O)Nc3ccc(Cl)cc32)cc1 (centres undefined) | 55.6 | – | 12.1 | 33.5 | – | – | – | Activity [17]: Active
